Experimental data taken from ChEMBL document CHEMBL1130249, “Cyclic enkephalin analogues with exceptional potency and selectivity for delta-opioid receptors” (J Med Chem, 1997).
pIC50: −log10 of the molar value. Peptide text beside a SMILES is read from it.

Legend:
Assay type in all cases: tissue-based
Mu-type opioid receptor [1] = assay: Inhibitory potency against Opioid receptor mu 1 was determined in electrically induced strips of guinea pig ileum (GPI)
Method in brief: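 Ileum longitudinal muscle–myenteric plexus strips from male Hartley guinea pigs (250–500 g), in oxygenated Krebs at 37 °C under 1 g tension. Transmural stimulation at 0.1 Hz, 0.4-ms pulses, supramaximal voltage. IC50 from Hill fit of mean data from at least four tissues.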

[2] = target: Delta-type opioid receptor (Rattus norvegicus, UniProt P33533); assay: Inhibition of binding of radioligand [3H][p-Cl-phe]-DPDPE to Opioid receptor delta 1 in rat brain
Sequence of Delta-type opioid receptor (Rattus norvegicus, UniProt P33533) (P33533 whole entry): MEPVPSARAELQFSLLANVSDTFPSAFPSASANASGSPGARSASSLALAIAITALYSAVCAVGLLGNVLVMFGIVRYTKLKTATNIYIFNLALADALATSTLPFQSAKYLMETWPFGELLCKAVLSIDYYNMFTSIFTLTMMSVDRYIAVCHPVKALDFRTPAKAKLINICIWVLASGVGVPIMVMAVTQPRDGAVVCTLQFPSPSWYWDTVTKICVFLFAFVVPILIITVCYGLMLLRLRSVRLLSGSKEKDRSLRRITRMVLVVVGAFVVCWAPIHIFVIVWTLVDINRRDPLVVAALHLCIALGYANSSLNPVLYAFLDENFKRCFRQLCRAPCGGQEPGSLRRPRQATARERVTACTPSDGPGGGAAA

Mu-type opioid receptor [3] = target: Mu-type opioid receptor (Rattus norvegicus, UniProt P33535); assay: Inhibition of binding of radioligand [3H]CTOP to Opioid receptor mu 1 in rat brain
Sequence of Mu-type opioid receptor (Rattus norvegicus, UniProt P33535) (P33535 whole entry): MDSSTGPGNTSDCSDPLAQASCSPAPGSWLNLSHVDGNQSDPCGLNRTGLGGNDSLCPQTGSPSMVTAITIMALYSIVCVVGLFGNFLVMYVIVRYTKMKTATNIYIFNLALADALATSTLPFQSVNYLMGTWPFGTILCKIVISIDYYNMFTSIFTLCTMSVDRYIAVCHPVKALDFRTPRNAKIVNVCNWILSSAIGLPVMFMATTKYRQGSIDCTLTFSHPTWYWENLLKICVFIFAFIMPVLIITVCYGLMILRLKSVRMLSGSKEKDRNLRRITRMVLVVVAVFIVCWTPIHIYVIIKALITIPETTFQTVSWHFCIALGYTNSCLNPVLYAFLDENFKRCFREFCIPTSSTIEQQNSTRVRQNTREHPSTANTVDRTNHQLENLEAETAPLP
Method in brief: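 Rat whole brain (less cerebellum) membranes, preincubated 30 min at 25 °C to strip endogenous peptides. Displacement of 0.5 nM [3H]CTOP in 50 mM Tris-HCl pH 7.4 containing BSA, bestatin, bacitracin, captopril and toluenesulfonyl fluoride; 10 concentrations over an 800-fold range; 3 h at 25 °C; filtration.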

[4] = target: Delta-type opioid receptor (Mus musculus, UniProt P32300); assay: Inhibitory potency against Opioid receptor delta 1 was determined in electrically induced smooth muscle contractions of mouse vas deferens (MVD)
Sequence of Delta-type opioid receptor (Mus musculus, UniProt P32300) (P32300 whole entry): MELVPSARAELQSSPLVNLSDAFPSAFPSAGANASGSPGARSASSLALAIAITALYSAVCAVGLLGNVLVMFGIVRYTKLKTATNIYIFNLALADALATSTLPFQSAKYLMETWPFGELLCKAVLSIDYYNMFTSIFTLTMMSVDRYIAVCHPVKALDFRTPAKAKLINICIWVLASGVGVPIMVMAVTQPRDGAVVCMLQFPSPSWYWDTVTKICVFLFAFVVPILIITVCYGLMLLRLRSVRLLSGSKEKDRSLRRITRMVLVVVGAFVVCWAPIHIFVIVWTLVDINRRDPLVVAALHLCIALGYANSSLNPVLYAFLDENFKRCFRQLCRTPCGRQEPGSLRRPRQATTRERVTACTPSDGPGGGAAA
Method in brief: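 Vas deferens from male ICR mice (25–40 g), in Mg-free oxygenated Krebs at 37 °C under 0.5 g tension. Transmural stimulation at 0.1 Hz, 2.0-ms pulses, supramaximal voltage. […] IC50 from Hill fit of mean data from at least four tissues.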

Row | SMILES | pIC50 (Mu-type opioid receptor [1]) | pIC50 [2] | pIC50 (Mu-type opioid receptor [3]) | pIC50 [4]
1 | CC1(C)SSC(C)(C)[C@@H](NC(=O)[C@@H](N)Cc2ccc(O)cc2)C(=O)NCC(=O)N[C@@H](Cc2ccc(Br)cc2)C(=O)N[C@@H]1C(=O)N[C@@H](Cc1ccccc1)C(=O)O | 5.47 | 9.70 | 5.38 | 9.74
2 | CC1(C)SSC(C)(C)[C@@H](NC(=O)[C@@H](N)Cc2ccc(O)cc2)C(=O)NCC(=O)N[C@@H](Cc2ccc(I)cc2)C(=O)N[C@@H]1C(=O)N[C@@H](Cc1ccccc1)C(=O)O | 5.06 | 9.33 | 5.14 | 9.10
3 | CC1(C)SSC(C)(C)[C@@H](NC(=O)[C@@H](N)Cc2ccc(O)cc2)C(=O)NCC(=O)N[C@@H](Cc2ccccc2)C(=O)N[C@@H]1C(=O)N[C@@H](Cc1ccccc1)C(=O)O | 5.24 | 8.40 | 4.94 | 8.72
4 | CC1(C)SSC(C)(C)[C@@H](NC(=O)[C@@H](N)Cc2ccc(O)cc2)C(=O)NCC(=O)N[C@@H](Cc2ccc(F)cc2)C(=O)N[C@@H]1C(=O)N[C@@H](Cc1ccccc1)C(=O)O | 6.13 | 9.37 | 5.78 | 10.80
5 | CC1(C)SSC(C)(C)[C@@H](NC(=O)[C@@H](N)Cc2ccc(O)cc2)C(=O)NCC(=O)N[C@@H](Cc2ccc(Cl)cc2)C(=O)N[C@@H]1C(=O)N[C@@H](Cc1ccccc1)C(=O)O | 6.38 | 9.40 | 5.77 | 9.77
6 | CC1(C)SSC[C@@H](C(=O)N[C@@H](Cc2ccccc2)C(=O)O)NC(=O)[C@H](Cc2ccccc2)NC(=O)CNC(=O)[C@@H]1NC(=O)[C@@H](N)Cc1ccc(O)cc1 (HELM PEPTIDE1{Y.[CC(C)(S[*:3])[C@@H](N[*:1])C(=O)[*:2]].G.F.C.F}$PEPTIDE1,PEPTIDE1,2:R3-5:R3$$$V2.0) | 7.08 | – | – | –
